The IC50 is the midpoint of a concentration-inhibition curve. Low readings indicate inhibition by little substance, high ones a need for much substance. One may read the Inhibition as the drop in the measured response relative to a control, in per cent. Low readings indicate a response near the control, high ones a response far below the control.

The test system of experiment [1] is MOLT-4. The experiment in a line: Compound was evaluated for inhibition of [3H]methotrexate uptake into MOLT-4 cells. Format: functional, cell-based. The following applies: Homo sapiens.
In the next experiment the test system is MCF7. Put plainly: In vitro inhibition of growth of MCF-7 human breast adenocarcinoma using 72 hours continuous exposure. Format: functional, cell-based. The essentials:
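ATCC MCF-7 cells grown in RPMI 1640 with 10 nM calcium leucovorin as folate source, 10% dialyzed fetal calf serum, penicillin, streptomycin and sodium pyruvate (110 μg/mL). Cells seeded at 15000/well, preincubated 24 h at 37 °C, then exposed 72 h (37 °C, 5% CO2), triplicate per concentration. Growth read by MTT reduction, formazan dissolved in DMSO, A570 (reference 750 nm), against a cell-number standard curve.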

Experiment [2] relates to MOLT-4. Put plainly: In vitro inhibitory activity against MOLT-4 T-cell leukemia cell AICAR transformylase. The experiment is classed as functional, cell-based, Homo sapiens. The following applies: for IC50: Homo sapiens, MOLT-4.
In experiment [3] the target is GAR transformylase (Sus scrofa). Put plainly: In vitro inhibition of hog liver GAR transformylase with (6R)-10-formyl-FH4 as cofactor.

Regarding `Nc1nc(N)c(CCCNc2ccc(C(=O)NC(CCC(=O)O)C(=O)O)c(F)c2)c(O)n1` (stereo unspecified), the IC50 in the experiment with MOLT-4 [1] turned out to be 700 nM; with MCF7 it was 33 nM; in the experiment on MOLT-4 [2], 79300 nM.
On to `Nc1nc(N)c(CCCNc2ccc(C(=O)NC(CCC(=O)O)C(=O)O)cc2F)c(O)n1` (stereo unspecified), for which the half-maximal inhibitory concentration (IC50) was determined as 1000 nM in the experiment with MOLT-4 [1], 63 nM in the experiment with MCF7 and 133000 nM with MOLT-4 [2].
Take `Nc1nc(N)c(CCCCc2ccc(C(=O)N[C@@H](CCC(=O)O)C(=O)O)cc2)c(=O)[nH]1` [DIDEAZAACYCLOTETRAHYDROFOLIC ACID]: the IC50 came out at 900 nM in the experiment with MOLT-4 [1] and 61 nM in the experiment on MCF7.
Turning to `Nc1ncnc(O)c1CCCNc1ccc(C(=O)NC(CCC(=O)O)C(=O)O)cc1` (stereo unspecified), the IC50 in the experiment with MOLT-4 [1] was 2000 nM; with MCF7, > 50000 nM. For the same compound, the Inhibition in the experiment on MOLT-4 [2] came to 26%.
Regarding `Nc1nc(N)c(CCCSc2ccc(C(=O)NC(CCC(=O)O)C(=O)O)cc2)c(O)n1` (stereo unspecified), the concentration for half-maximal inhibition (IC50) with MOLT-4 [1] worked out at 800 nM; with MCF7, 23 nM; with MOLT-4 [2] it was 25800 nM.
`Nc1nnc(C2CCN(c3ccc(C(=O)NC(CCC(=O)O)C(=O)O)cc3)C2=O)c(O)n1` (stereo unspecified): the IC50 with MOLT-4 [1] and in the experiment on MCF7 was > 100000 nM throughout.
`Nc1nc(N)c(CCCCNc2ccc(C(=O)NC(CCC(=O)O)C(=O)O)cc2)c(O)n1` (stereo unspecified): the half-inhibitory concentration (IC50) with MOLT-4 [1] is 1500 nM; in the experiment on MCF7, 5000 nM.
The corresponding values for `Cc1cc(C(=O)NC(CCC(=O)O)C(=O)O)ccc1NCCCc1c(N)nc(N)nc1O` (stereo unspecified) are 1300 nM and 250 nM.
On to `Nc1nc(N)c(CCCNc2ccc(C(=O)NC(CCC(=O)O)C(=O)O)c(Cl)c2)c(O)n1` (stereo unspecified), for which the figures for the IC50 with MOLT-4 [1], in the experiment on MCF7 and in the experiment on MOLT-4 [2] were 700 nM, 115 nM and 182000 nM, respectively.
Regarding `Nc1nc(N)c(CCCOc2ccc(C(=O)NC(CCC(=O)O)C(=O)O)cc2)c(O)n1` (stereo unspecified), the results for the IC50 in the experiment on MOLT-4 [1] and in the experiment on MCF7 were 1100 nM and 85 nM, respectively.
`Nc1nc(N)c(CCCNc2ccc(C(=O)N[C@@H](CCC(=O)O)C(=O)O)cc2)c(O)n1`: the values for the IC50 (in experiment [3]; with MOLT-4 [1]) were 3000 nM and 1200 nM, respectively.
As to `COc1cc(C(=O)NC(CCC(=O)O)C(=O)O)ccc1NCCCc1c(N)nc(N)nc1O` (stereo unspecified), the IC50 with MOLT-4 [1] was 1000 nM; in the experiment on MCF7, 5000 nM.
Taken in the same sequence, the figures for `Nc1nc(O)c2c(n1)NCC(CCc1ccc(C(=O)NC(CCC(=O)O)C(=O)O)cc1)C2` (stereo unspecified) were 1500 nM and 18 nM.

(Values after ChEMBL document CHEMBL1125435, “Synthesis and biological activity of open-chain analogues of 5,6,7,8-tetrahydrofolic acid--potential antitumor agents” (J Med Chem, 1992).)
